Measurements reported in ChEMBL document CHEMBL1926656, “Cyclopeptide Alkaloids from Ziziphus apetala” (J Nat Prod, 2011).
Active and inactive are the calls of the source. The calls are words filed in the database; no cut-off is given here.

How the values were obtained:
[1] = tested on: HeLa; assay: Cytotoxicity against human HeLa cells; type: functional, cell-based
[2] = tested on: BGC-823; assay: Cytotoxicity against human BGC823 cells; type: functional, cell-based
[3] = molecular target: 11-beta-hydroxysteroid dehydrogenase 1 (Homo sapiens, UniProt P28845); assay: Inhibition of human 11beta-HSD1 expressed in human HEK293 cells assessed as conversion of [3H]cortisone to [3H]cortisol by scintillation proximity assay; type: cell-based
Sequence of 11-beta-hydroxysteroid dehydrogenase 1 (Homo sapiens, UniProt P28845) (P28845 whole entry): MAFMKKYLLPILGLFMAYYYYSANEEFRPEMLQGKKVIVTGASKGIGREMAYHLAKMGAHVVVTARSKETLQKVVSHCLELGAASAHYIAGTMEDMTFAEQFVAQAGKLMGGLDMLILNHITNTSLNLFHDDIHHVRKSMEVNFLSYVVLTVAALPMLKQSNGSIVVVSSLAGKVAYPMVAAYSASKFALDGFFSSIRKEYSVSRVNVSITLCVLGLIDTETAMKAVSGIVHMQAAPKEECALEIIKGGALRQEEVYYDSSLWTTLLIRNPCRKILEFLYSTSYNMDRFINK
Summary of the method: (§1)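 Full-length human or mouse 11β-HSD1 cDNA in pcDNA3, stably expressed in HEK-293 cells selected with 700 μg/mL G418; microsomal fraction used as enzyme. Microsomes incubated with NADPH and [3H]cortisone; [3H]cortisol product captured by monoclonal antibody on protein A-coated SPA beads. Glycyrrhizinic acid positive control. IC50 as mean ± SD, n = 3.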

[4] = molecular target: 11-beta-hydroxysteroid dehydrogenase 1 (Mus musculus, UniProt P50172); assay: Inhibition of mouse 11beta-HSD1 expressed in human HEK293 cells assessed as conversion of [3H]cortisone to [3H]cortisol by scintillation proximity assay; type: cell-based; summary of the method: as §1
Sequence of 11-beta-hydroxysteroid dehydrogenase 1 (Mus musculus, UniProt P50172) (P50172 whole entry): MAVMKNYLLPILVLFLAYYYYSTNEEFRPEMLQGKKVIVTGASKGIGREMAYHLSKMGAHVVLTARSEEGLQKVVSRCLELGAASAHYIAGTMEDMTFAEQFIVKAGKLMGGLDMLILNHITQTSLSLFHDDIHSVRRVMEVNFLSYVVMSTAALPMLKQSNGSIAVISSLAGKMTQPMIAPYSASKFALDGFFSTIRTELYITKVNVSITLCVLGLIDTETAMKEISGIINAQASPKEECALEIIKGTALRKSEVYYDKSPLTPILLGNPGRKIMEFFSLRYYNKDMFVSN

IC50 [3] [µM] | IC50 [4] [µM] | SMILES | Activity [1] | Activity [2]
 |  | C/C(=N/O)C(=O)N[C@H](C(=O)N1CC[C@@H]2Oc3ccc(cc3)/C=C\NC(=O)[C@H](Cc3ccccc3)NC(=O)[C@H]21)C(C)C | inactive | inactive
 |  | CC(C)[C@H](NC(=O)[C@@H](C)[N+](C)(C)[O-])C(=O)N1CC[C@@H]2Oc3ccc(cc3)/C=C\NC(=O)[C@H](Cc3ccccc3)NC(=O)[C@H]21 | inactive | inactive
0.0186 | 0.0295 | CC1(C)[C@@H](O[C@H]2O[C@H](C(=O)O)[C@@H](O)[C@H](O)[C@H]2O[C@@H]2O[C@H](C(=O)O)[C@@H](O)[C@H](O)[C@H]2O)CC[C@]2(C)[C@H]3C(=O)C=C4[C@@H]5C[C@@](C)(C(=O)O)CC[C@]5(C)CC[C@@]4(C)[C@]3(C)CC[C@@H]12 [GLYCYRRHIZIN] |  | 
 |  | CC(C)[C@@H](C(=O)N1CC[C@@H]2Oc3ccc(cc3)/C=C\NC(=O)[C@H](Cc3ccccc3)NC(=O)[C@H]21)N1CN(C)[C@@H](C)C1=O | inactive | inactive
 |  | CC(C)[C@H](NC(=O)[C@@H](C)N(C)C)C(=O)N1CC[C@@H]2Oc3ccc(cc3)/C=C\NC(=O)[C@H](Cc3ccccc3)NC(=O)[C@H]21 | inactive | inactive
 |  | CN[C@@H](C)C(=O)N[C@H](C(=O)N1CC[C@@H]2Oc3ccc(cc3)/C=C\NC(=O)[C@H](Cc3ccccc3)NC(=O)[C@H]21)C(C)C | inactive | inactive
90.3 | 54.2 | CC(C)[C@H](NC(=O)[C@H](C)N(C)C)C(=O)N1CC[C@@H]2Oc3ccc(cc3)/C=C\NC(=O)[C@H](Cc3ccccc3)NC(=O)[C@H]21 [MAURITINE A] | inactive | inactive
 |  | CC(C)[C@H](NC(=O)[C@H](C)[N+](C)(C)[O-])C(=O)N1CC[C@@H]2Oc3ccc(cc3)/C=C\NC(=O)[C@H](Cc3ccccc3)NC(=O)[C@H]21 | inactive | inactive
 |  | CC(C)[C@H](NC(=O)C(C)N(C)C=O)C(=O)N1CC[C@@H]2Oc3ccc(cc3)/C=C\NC(=O)[C@H](Cc3ccccc3)NC(=O)[C@H]21 (stereo not given in full) | inactive | inactive
